# In PMC12799549 (Drug Metabolism and Disposition, 2025):
# Like-named read-outs stand apart in the source and are kept apart here. Marks after values point to notes of the source that are not given here.
# Key:
# [1] = system: HEK293 cells; test: MTT cell viability, HEK293; format: cell-based, human; conditions: for % resistant: plateau of biphasic curve fit, mean ± SEM; for concentration required to impact the remaining (resistant) cells: biphasic viability profile
# How it was run: (§1)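 Cells seeded at 1.1 × 10^5/well in complete medium; 1 h later, medium with a range of test compound concentrations added for 48 h at 37 °C, 5% CO2. Vehicle is DMSO-only medium (100%), and compound medium without cells is background (0%). MTT 1 mg/mL in Dulbecco's PBS for 90 min; formazan dissolved in DMSO, A570. Biphasic curves fitted to a 2-site model: plateau gives % resistant, with a LogEC50 per phase. n = 5.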
# [2] = system: ENT1KO cells; test: MTT cell viability, ENT1KO; format: cell-based, human; conditions: 48 h; for % resistant: ENT1KO, plateau of biphasic curve fit; for EC50: Homo sapiens
# How it was run: as §1
# [3] = system: ENT2KO cells; test: MTT cell viability, ENT2KO; format: cell-based, human; conditions: 48 h; for % resistant: plateau of biphasic curve fit
# How it was run: as §1
# [4] = system: E1E2KO cells; test: MTT cell viability, E1E2KO; format: cell-based, human; conditions: 48 h; for % resistant: E1E2KO, plateau of biphasic curve fit; for EC50: Homo sapiens
# How it was run: as §1
# [5] = target: T1, ENT2 (Homo sapiens, UniProt Q14542); test: Inhibition of [3H]2-chloroadenosine uptake in ENT1KO cells; format: cell-based
# T1 sequence (Q14542 1-456): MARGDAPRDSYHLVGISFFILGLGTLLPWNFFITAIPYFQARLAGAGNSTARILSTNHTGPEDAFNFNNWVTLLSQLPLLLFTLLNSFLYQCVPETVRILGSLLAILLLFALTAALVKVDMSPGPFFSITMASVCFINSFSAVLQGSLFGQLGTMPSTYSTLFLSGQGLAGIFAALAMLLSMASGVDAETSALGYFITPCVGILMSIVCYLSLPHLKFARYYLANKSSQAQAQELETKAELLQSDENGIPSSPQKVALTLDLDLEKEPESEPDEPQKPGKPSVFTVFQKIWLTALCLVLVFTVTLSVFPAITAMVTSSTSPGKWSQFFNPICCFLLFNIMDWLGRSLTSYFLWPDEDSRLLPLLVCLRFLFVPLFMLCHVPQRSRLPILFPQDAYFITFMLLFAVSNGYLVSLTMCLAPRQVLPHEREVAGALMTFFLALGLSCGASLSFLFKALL
# [6] = system: ENT1 and ENT2; format: cell-based, human; conditions: HEK293 cells; 10 μM substrate, 15 s uptake; printed as logIC50 (negative)
# [7] = target: T2, ENT1 (Homo sapiens, UniProt Q99808); test: Inhibition of [3H]2-chloroadenosine uptake in ENT2KO cells; format: cell-based; conditions: comparison of ENT2KO cells (ENT1) with ENT1KO cells (ENT2)
# T2 sequence (Q99808 1-456): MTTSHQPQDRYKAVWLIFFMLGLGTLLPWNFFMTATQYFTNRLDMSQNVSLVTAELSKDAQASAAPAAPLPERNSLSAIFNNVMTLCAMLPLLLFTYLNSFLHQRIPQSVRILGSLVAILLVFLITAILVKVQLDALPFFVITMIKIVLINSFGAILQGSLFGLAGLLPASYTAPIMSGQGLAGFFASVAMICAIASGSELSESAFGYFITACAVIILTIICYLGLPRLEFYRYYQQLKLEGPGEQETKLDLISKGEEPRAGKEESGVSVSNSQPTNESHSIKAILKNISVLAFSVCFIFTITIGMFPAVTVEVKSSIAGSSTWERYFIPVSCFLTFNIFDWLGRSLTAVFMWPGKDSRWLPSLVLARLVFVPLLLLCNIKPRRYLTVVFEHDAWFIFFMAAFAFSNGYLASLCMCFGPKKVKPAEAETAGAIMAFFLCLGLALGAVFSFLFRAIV
# [8] = target: T2, ENT1; test: [3H]2-chloroadenosine transport kinetics, ENT1-mediated uptake; format: cell-based; conditions: for Vmax of ENT1-mediated uptake: 10 s uptake
# How it was run: (§2)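 Trypsin/EDTA-detached cells were suspended in sodium-free N-methylglucamine buffer, pH 7.4, with 0.1% DMSO, 100 nM NBMPR or 5 mM adenosine, 15 min at room temperature. Uptake of varied [3H]2-chloroadenosine ran 10 s and was stopped by spinning through silicone:mineral oil; NaOH-digested pellets were scintillation-counted. Cell volume came from [3H]-water. ENT2 = NBMPR minus adenosine condition; ENT1 = mediated minus ENT2. Michaelis-Menten Km/Vmax; 5 experiments, duplicate.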
# [9] = target: T1, ENT2; test: [3H]2-chloroadenosine transport kinetics, ENT2-mediated uptake; format: cell-based
# How it was run: as §2
# [10] = read-out: LogEC50-1 (converted)
# [11] = read-out: LogEC50-2 (converted)
Compound,"% resistant ([1]; 48 h, n = 5)",% resistant [2],"EC50 [2, 10] [µM]",% resistant [3],% resistant [4],"EC50 [4, 10] [µM]",concentration required to impact the remaining (resistant) cells [1] [µM],also measured
O=c1[nH]cc(F)c(=O)[nH]1 [5-fluorouracil],Monophasic,Monophasic,8.51,Monophasic,48 ± 10%,7.76,–,"EC50 [4, 11]: 1070 µM"
Sc1ncnc2nc[nH]c12 [6-mercaptopurine],–,66 ± 4 ^b %,2.95,41 ± 3%,70 ± 4 ^b %,26.3,> 300,–
Nc1nc2nc[nH]c2c(=S)[nH]1 [6-thioguanine],–,10 ± 3%,1.7,25 ± 5%,Monophasic,77.6,> 300,–
"Nc1nc(Cl)nc2c1ncn2[C@H]1C[C@H](O)[C@@H](CO)O1 [Cladribine, cladribine]",Monophasic,Monophasic,3.98,Monophasic,Monophasic,16.6,–,"LogEC50-1 ([1]; 48 h, high affinity phase, given as logEC50 (negative)): −5.11 ± 0.07; LogEC50-1 ([3]; high affinity phase, given as logEC50 (negative)): −4.51 ± 0.07 ^b"
"Nc1nc(Cl)nc2c1ncn2[C@@H]1O[C@H](CO)[C@@H](O)[C@@H]1F [Clofarabine, clofarabine]",21 ± 2%,6 ± 2 ^b %,0.174,70 ± 3 ^b %,Monophasic,138,> 300,"Ki [5]: 75 ± 49 µM; % resistant ([1]; 48 h, n = 5, listed as clofarabine): approximately 20%; sensitivity of ENT2KO cells to the drug [3]: almost completely resistant"
"Nc1ccn([C@@H]2O[C@H](CO)[C@@H](O)[C@@H]2O)c(=O)n1 [Cytarabine, cytarabine]",51 ± 2%,37 ± 3 ^b %,2.34,Monophasic,Monophasic,–,> 300,"EC50 [2, 11]: 4570 µM; sensitivity of ENT2KO cells to the drug [3]: almost completely resistant; EC50 [4, 11]: 11200 µM"
"OCCN(CCO)c1nc(N2CCCCC2)c2nc(N(CCO)CCO)nc(N3CCCCC3)c2n1 [DY, Dipyridamole]",–,–,–,–,–,–,–,"IC50 [5]: 0.501 µM; logIC50, monophasic inhibition of [3H]2-chloroadenosine uptake [6]: −6.6 ±.01 M"
"COc1cc(C(=O)OCCCN2CCCN(CCCOC(=O)c3cc(OC)c(OC)c(OC)c3)CC2)cc(OC)c1OC [Dilazep, dilazep]",–,–,–,–,–,–,–,IC50 [5]: 6.31 µM
"Nc1ccn([C@@H]2O[C@H](CO)[C@@H](O)C2(F)F)c(=O)n1 [Gemcitabine, gemcitabine]",33 ± 4%,14 ± 2 ^b %,0.0427,76 ± 3 ^b %,Monophasic,–,> 300,"EC50 [2, 11]: 468 µM; sensitivity of ENT2KO cells to the drug [3]: almost completely resistant; EC50 [4, 11]: 1820 µM"
"Nc1nc2c(ncn2[C@@H]2O[C@H](CO)[C@@H](O)[C@H]2O)c(=O)[nH]1 [Guanosine, guanosine]",–,–,–,–,–,–,–,relative affinity for ENT1 versus ENT2 [7]: significantly higher affinity for ENT1 over ENT2
"O=[N+]([O-])c1ccc(CSc2ncnc3c2ncn3[C@@H]2O[C@H](CO)[C@@H](O)[C@H]2O)cc1 [NBMPR, nitrobenzylmercaptopurine riboside (nitrobenzylthioinosine)]",–,–,–,–,–,–,–,"concentration required to obtain any inhibition of [3H]2-chloroadenosine uptake ([5]; ENT1KO cells): > 1 µM; logIC50, inhibition of [3H]2-chloroadenosine uptake ([5]; ENT1KO cells, 10 μM substrate, 15 s uptake, printed as logIC50 (negative)): ~−5.5 ± 0.1 M"
Nc1ncnc2c1ncn2[C@@H]1O[C@H](CO)[C@@H](O)[C@@H]1O [Vidarabine],–,–,–,–,–,–,–,Ki [5]: 60 ± 24 µM
"[3H]c1nc2c(N)nc(Cl)nc2n1[C@@H]1O[C@H](CO)[C@@H](O)[C@H]1O [[^3H]2-chloroadenosine, [8-^3H]2-Chloroadenosine]",–,–,–,–,–,–,–,ENT1-mediated uptake ([8]; E1E2KO cells): no ENT1-mediated or ENT2-mediated uptake; Vmax of ENT1-mediated uptake ([8]; ENT2KO cells): 4.8 ± 0.6 pmol/μL per second; Vmax of ENT1-mediated uptake ([8]; HEK293 cells): 3.2 ± 0.3 pmol/μL per second; ENT2-mediated uptake ([9]; E1E2KO cells): no ENT1-mediated or ENT2-mediated uptake; ENT2-mediated uptake ([9]; ENT2KO cells): no detectable ENT2-mediated uptake
